The text below walks through data of article PMC2895766 (Journal of medicinal chemistry, 2010).

In data set [1] the target is human NE transporters [h(NET)] (Homo sapiens, UniProt P23975). The data set is described as follows: Inhibition of [3H]norepinephrine uptake in HEK293 cells expressing hNET. It counts as cell-based. As to conditions: ratio of IC50 values.
Data set [2] concerns α1*-, α3β4*-, α4β2-, or α4β4-nAChR. It counts as cell-based, human. As to conditions: highest concentration tested 100 μM.
Another data set concerns mice. Conditions: cited from earlier work.
The subject of data set [3] is nicotine-mediated antinociception (tail-flick). The data set is described as follows: Tail-flick test, blockade of nicotine-induced antinociception. It counts as in vivo. As to conditions: mice. In outline:
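Mice got saline or test compound 15 min before nicotine (2.5 mg/kg s.c.) and were tested 5 min after nicotine. Radiant heat was applied to the upper tail with a 10 s cutoff, and a pre-treatment control latency (2–4 s) was taken for each mouse. Blockade was scored as %MPE = [(test − control)/(10 − control)] × 100 and expressed as AD50 in mg/kg.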

Another data set deals with α4β2-nAChR (Homo sapiens, UniProt P17787+P43681). The data set is described as follows: 86Rb+ efflux assay, antagonism of carbamylcholine response, SH-EP1-hα4β2 cells. It counts as cell-based.
Sequence of α4β2-nAChR (P43681 29-627 limits assumed): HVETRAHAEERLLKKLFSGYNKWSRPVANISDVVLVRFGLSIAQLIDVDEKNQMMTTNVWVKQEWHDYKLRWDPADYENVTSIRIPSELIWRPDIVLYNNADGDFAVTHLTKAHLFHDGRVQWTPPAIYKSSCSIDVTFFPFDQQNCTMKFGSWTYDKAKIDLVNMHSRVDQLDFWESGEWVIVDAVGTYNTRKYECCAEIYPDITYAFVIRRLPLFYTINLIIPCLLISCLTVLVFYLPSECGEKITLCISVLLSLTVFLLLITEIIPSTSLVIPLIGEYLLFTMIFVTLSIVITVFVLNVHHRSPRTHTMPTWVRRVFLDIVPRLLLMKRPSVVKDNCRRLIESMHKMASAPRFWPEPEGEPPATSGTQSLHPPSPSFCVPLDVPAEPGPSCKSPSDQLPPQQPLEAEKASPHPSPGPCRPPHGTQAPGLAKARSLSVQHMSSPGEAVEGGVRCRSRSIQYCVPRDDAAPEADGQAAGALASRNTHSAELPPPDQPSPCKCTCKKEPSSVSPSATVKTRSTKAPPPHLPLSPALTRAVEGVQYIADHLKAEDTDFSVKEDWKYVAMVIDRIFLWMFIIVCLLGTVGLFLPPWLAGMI
Sequence of α4β2-nAChR (P17787 26-502): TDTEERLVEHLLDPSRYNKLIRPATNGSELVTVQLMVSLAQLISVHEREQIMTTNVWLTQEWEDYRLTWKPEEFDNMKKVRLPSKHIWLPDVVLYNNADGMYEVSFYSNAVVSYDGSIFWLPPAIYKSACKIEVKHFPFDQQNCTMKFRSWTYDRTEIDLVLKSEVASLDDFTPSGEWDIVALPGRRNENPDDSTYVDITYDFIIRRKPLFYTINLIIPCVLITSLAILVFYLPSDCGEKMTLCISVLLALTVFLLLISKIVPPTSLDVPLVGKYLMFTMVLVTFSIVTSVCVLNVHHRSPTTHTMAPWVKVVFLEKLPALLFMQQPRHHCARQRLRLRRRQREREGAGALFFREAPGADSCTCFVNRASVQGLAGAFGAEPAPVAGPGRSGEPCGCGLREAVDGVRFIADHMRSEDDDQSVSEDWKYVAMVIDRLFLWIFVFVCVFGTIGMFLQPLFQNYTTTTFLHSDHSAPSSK

Sequence of human NE transporters [h(NET)] (P23975 whole entry): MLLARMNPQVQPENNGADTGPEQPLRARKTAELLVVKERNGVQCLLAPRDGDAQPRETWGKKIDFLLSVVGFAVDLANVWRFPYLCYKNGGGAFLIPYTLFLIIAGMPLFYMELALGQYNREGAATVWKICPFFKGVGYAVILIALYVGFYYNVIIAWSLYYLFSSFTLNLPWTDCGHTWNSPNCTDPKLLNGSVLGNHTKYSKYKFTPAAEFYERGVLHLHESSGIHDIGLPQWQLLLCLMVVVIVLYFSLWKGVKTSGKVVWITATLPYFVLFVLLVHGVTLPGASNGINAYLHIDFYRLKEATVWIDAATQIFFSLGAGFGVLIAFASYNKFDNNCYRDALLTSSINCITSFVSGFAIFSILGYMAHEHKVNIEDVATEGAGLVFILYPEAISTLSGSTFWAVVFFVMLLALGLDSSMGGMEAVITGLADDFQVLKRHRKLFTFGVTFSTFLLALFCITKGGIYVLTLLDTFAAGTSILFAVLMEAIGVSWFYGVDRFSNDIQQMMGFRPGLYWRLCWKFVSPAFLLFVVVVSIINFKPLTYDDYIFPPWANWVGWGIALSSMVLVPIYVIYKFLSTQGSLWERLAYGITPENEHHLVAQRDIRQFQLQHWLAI

Consider `C[C@@H]1NC(C)(C)CO[C@@]1(O)c1cccc(Cl)c1` [(2S,3S)-4a, (2S,3S)-2-(3-Chlorophenyl)-3,5,5-trimethylmorpholin-2-ol, reference compound], for which the “times more potent than 2 in inhibiting NE uptake” value in data set [1] is given as 7.7 times. The “extent of antagonism at all nAChR subtypes tested” value (“extent of antagonism” for short) in data set [2] is reported as “full antagonist”. On to `C[C@H]1NC(C)(C)CO[C@]1(O)c1cccc(Cl)c1` (racemic) [racemic hydroxybupropion], for which, in the data set on mice, the “convulsions after i.p. administration” value is on record as “induced convulsions”.

Regarding `C[C@@H]1NC(C)(C)CO[C@@]1(O)c1cccc2ccccc12` [Compound 4q, (2S,3S)-2-(Naphthalen-1-yl)-3,5,5-trimethylmorpholin-2-ol], the “fold higher activity in the tail-flick assay than (2S,3S)-4a” value in data set [3] is ~ 5 fold. Same read-out and setting: next, `C[C@@H]1NC(C)(C)CO[C@@]1(O)c1ccc2ccccc2c1` [Compound 4r, (2S,3S)-2-(Naphthalen-2-yl)-3,5,5-trimethylmorpholin-2-ol]: ~ 5 fold.

Take `C[C@H]1NC(C)(C)CO[C@]1(O)c1cccc(Cl)c1` [(2R,3R)-4a, (2R,3R)-2-(3-Chlorophenyl)-3,5,5-trimethylmorpholin-2-ol, reference compound]: the “extent of antagonism” value in data set [2] is reported as “full antagonist”.

For the compound `CCC[C@@H]1NC(C)(C)CO[C@@]1(O)c1cccc(Cl)c1` [Compound 4t, (2S,3S)-2-(3-Chlorophenyl)-5,5-dimethyl-3-propyl-morpholin-2-ol], the “extent of antagonism” value in data set [2] is listed as “full antagonist”. Same read-out and setting: next, `C[C@@H]1NC(C)(C)CO[C@@]1(O)c1cccc([N+](=O)[O-])c1` [Compound 4g, (2S,3S)-2-(3-Nitrophenyl)-3,5,5-trimethylmorpholin-2-ol]: “block all nAChR function at an adequately high concentration”. For the compound `C[C@@H]1NC(C)(C)CO[C@@]1(O)c1cccc(Br)c1` [Compound 4d, (2S,3S)-2-(3-Bromophenyl)-3,5,5-trimethylmorpholin-2-ol], the “selectivity for inhibition of α4β2-nAChR over NE uptake inhibition” value at α4β2-nAChR is reported as ~ 1.7 fold. Moreover, the “extent of antagonism” value in data set [2] is “block all nAChR function at an adequately high concentration”. Take `C[C@@H]1NC(C)(C)CO[C@@]1(O)c1cccc(F)c1` [Compound 4c, (2S,3S)-2-(3-Fluorophenyl)-3,5,5-trimethylmorpholin-2-ol]: in data set [2], the “extent of antagonism” value was “block all nAChR function at an adequately high concentration”.
